Assay outcomes from PubChem BioAssay.
In the library only some 2.3% were active in any assay of this set; here they are far more common.
MT1-MMP act inh – MT1-MMP (human) activation inhibition | HT1080 RFP-PRO-GFP cells, GFP/RFP ratio fluorescence, overnight; percent of plate control window, DMSO zero | GFP/RFP ratio change, % at 20 µM | 360,000 tested, 0.061% active | AID 651647;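 active = GFP/RFP ratio change of at least 30% with cell ATP level not reduced by more than half and red fluorescence within 50% of control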
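Compound: 20 µM single dose, 1% DMSO / System: HT1080 RFP-PRO-GFP cells / Controls: DMSO and RFP-L50D-GFP cell wells / Read-out basis: GFP/RFP fluorescence ratio / Schedule: overnight compound exposure at 37 °C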
MPTP block – inhibitors of mitochondrial permeability transition pore; isolated mouse mitochondria, Ca2+ swelling absorbance, 30 min; inhibition, % at 10 µM; 360,000 tested, 1.4% active;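 active = inhibition of 50% or more, scaled per plate between neutral and stimulator controls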
SKN-1 inh – C. elegans SKN-1 inhibition. C. elegans VP596 Pgst-4::GFP/RFP ratio, acrylamide-induced, 24 h. inhibition, % at 21.8 µM. 360,000 tested, 0.49% active;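 active = interference check ratio from 0.5 to 1.5 plus GFP to RFP signal ratio inhibition reaching or exceeding a fixed threshold, cut at about 30% in these data, passing the limit was not always enough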
ATG4B inh – inhibitors of human ATG4B cysteine protease | Q9Y4P1 | inhibition, % at 8.33 µM | ATG4B cleavage of LC3-PLA2, NBD-HPC fluorescence, 1 h | 340,000 tested, 0.51% active; in the data active = inhibition above about 40%
Target sequence (Q9Y4P1 whole entry, looked up): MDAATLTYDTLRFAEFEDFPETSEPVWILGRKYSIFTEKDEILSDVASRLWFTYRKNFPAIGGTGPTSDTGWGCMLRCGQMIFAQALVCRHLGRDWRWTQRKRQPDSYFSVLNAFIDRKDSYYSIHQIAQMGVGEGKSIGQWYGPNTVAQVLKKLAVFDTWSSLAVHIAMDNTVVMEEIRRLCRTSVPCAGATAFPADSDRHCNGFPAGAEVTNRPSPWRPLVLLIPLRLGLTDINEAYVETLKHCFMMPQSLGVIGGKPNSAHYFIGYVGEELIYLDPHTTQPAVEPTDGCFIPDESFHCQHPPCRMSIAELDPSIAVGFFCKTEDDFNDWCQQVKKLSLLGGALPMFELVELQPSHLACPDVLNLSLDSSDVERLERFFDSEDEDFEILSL
MPTP counter – Rhodamine 123 counter-screen of mitochondrial pore hits. shares compounds with MPTP block. isolated mitochondria, membrane potential, Rhodamine 123 fluorescence. inhibition, % at 10 µM. 5,000 tested, 78% active. AID 624504; in the data active = inhibition above about 22%
MPTP abs DR – MPTP inhibition, dose response swelling confirmation; shares compounds with MPTP block; 780 tested, 58% active; IC50, µM; isolated mitochondria swelling, absorbance; in the data active = IC50 below about 20 µM
MPTP cs DR – MPTP inhibitor counter-screen activity, dose response; IC50, µM; shares compounds with MPTP block; isolated mitochondria counterscreen, fluorescence read-out; 780 tested, 49% active; in the data active = IC50 below about 80 µM
A number is an active result.

What do the screens show for `Cn1nc(C(F)(F)F)c(-c2ccc(Br)cc2)c1NC(=O)c1ccco1`?
MT1-MMP act inh: inactive; MPTP block: inactive; SKN-1 inh: inactive; ATG4B inh: inactive

Results for COc1ccc(-c2cc(C(=O)N3CCc4ccccc4C3)no2)cc1 ?
MT1-MMP act inh: inactive; MPTP block: inactive; SKN-1 inh: inactive; ATG4B inh: inactive

What do the screens show for `CC(=O)N1C[C@H]2CON(C)[C@H]2C[C@H]1c1ccc(-c2ccccc2)cc1`?
MT1-MMP act inh: inactive; MPTP block: inactive; SKN-1 inh: inactive

How did COc1ccc2sc(N(CCCN(C)C)C(=O)c3ccc(S(=O)(=O)N4CCCc5ccccc54)cc3)nc2c1 do in these assays?
MT1-MMP act inh: inactive; MPTP block: 86.4; SKN-1 inh: inactive; ATG4B inh: inactive; MPTP counter: inactive

Results for COc1ccccc1NC(=O)Nc1cc(NC(=O)Nc2ccccc2OC)c(C)nc1C ?
MT1-MMP act inh: inactive; MPTP block: inactive; SKN-1 inh: inactive; ATG4B inh: inactive

What do the screens show for `O=C(NCc1ccc(F)cc1)C1CCN(S(=O)(=O)c2ccc3c(c2)OCCCO3)CC1`?
MT1-MMP act inh: inactive; MPTP block: inactive; SKN-1 inh: inactive; ATG4B inh: inactive

What do the screens show for `O=C(NNc1nc2ccc(F)cc2s1)c1cccc(F)c1`?
MT1-MMP act inh: inactive; MPTP block: 92.2; SKN-1 inh: inactive; ATG4B inh: inactive; MPTP counter: 75.6

Results for O=C(Nc1ccc(Cl)cc1)Nc1ccc(Cl)c(Cl)c1 ?
ATG4B inh: inactive

Results for CC(=O)c1ccc(NC(=O)Nc2ccc3c(c2)N(C)C(=O)CS3)cc1 ?
MT1-MMP act inh: inactive; MPTP block: 96; SKN-1 inh: inactive; ATG4B inh: inactive; MPTP counter: 77

Results for CN(C)S(=O)(=O)c1cccc(NC(=O)CSc2ncnc3ccccc23)c1 ?
MT1-MMP act inh: inactive; MPTP block: 84.2; SKN-1 inh: inactive; ATG4B inh: inactive; MPTP counter: 66.4

Results for O=C(CNC1CCCCC1)Nc1cccc(C(F)(F)F)c1 ?
MT1-MMP act inh: inactive; MPTP block: inactive; SKN-1 inh: inactive; ATG4B inh: inactive

What do the screens show for `CCN(C1CCCCC1)S(=O)(=O)c1ccc(S(=O)(=O)NCc2ccncc2)cc1`?
MT1-MMP act inh: inactive; MPTP block: 98.2; SKN-1 inh: inactive; ATG4B inh: inactive; MPTP counter: 92.5

Results for O=C(CCN1CCN(Cc2ccccc2)CC1)Nc1ccc(OCc2ccccc2)cc1 ?
MT1-MMP act inh: inactive; MPTP block: 86; SKN-1 inh: inactive; ATG4B inh: inactive; MPTP counter: inactive; MPTP abs DR: 7.3; MPTP cs DR: 13

How did O=C(C(=O)c1cc(Br)ccc1O)c1cc(Br)ccc1O do in these assays?
MT1-MMP act inh: inactive; MPTP block: 94.8; SKN-1 inh: inactive; ATG4B inh: inactive; MPTP counter: 97.0

How did Cc1ccc2sc(N(CCCN(C)C)C(=O)c3ccc(S(=O)(=O)N4CCCCCC4)cc3)nc2c1C do in these assays?
MT1-MMP act inh: inactive; MPTP block: 58; SKN-1 inh: inactive; ATG4B inh: inactive; MPTP counter: inactive; MPTP abs DR: inactive; MPTP cs DR: 64

How did N#Cc1c(C(F)(F)F)cc(=O)n2c1[nH]c1ccccc12 do in these assays?
MT1-MMP act inh: inactive; MPTP block: 91.7; SKN-1 inh: inactive; ATG4B inh: inactive; MPTP counter: 93.6

What do the screens show for `COc1cc(OC)cc(-c2nnc(SCC(=O)Nc3cccc(C(=O)O)c3)s2)c1`?
MT1-MMP act inh: inactive; MPTP block: inactive; SKN-1 inh: inactive; ATG4B inh: inactive

What do the screens show for `CCCC(=O)NC(Nc1cccc(C(F)(F)F)c1)C(Cl)(Cl)Cl` (stereo unspecified)?
MT1-MMP act inh: inactive; MPTP block: inactive; SKN-1 inh: inactive; ATG4B inh: inactive

What do the screens show for `Cc1ccc(C(=O)N[C@H](C(=O)OCc2cc(=O)oc3cc(C)ccc23)C(C)C)cc1`?
MT1-MMP act inh: inactive; MPTP block: inactive; SKN-1 inh: inactive; ATG4B inh: inactive

How did CCOC(=O)NC(=O)C(=CNc1ccc(C)cc1)C(=O)NC(=O)OCC do in these assays?
MT1-MMP act inh: inactive; MPTP block: inactive; SKN-1 inh: inactive; ATG4B inh: inactive

How did Cc1nc2c(C(=O)NCc3ccccc3)c[nH]n2c(=O)c1Cl do in these assays?
MT1-MMP act inh: inactive; MPTP block: inactive; SKN-1 inh: inactive; ATG4B inh: inactive

How did Cc1nc2cc(NC(=O)Nc3cccc4ccccc34)ccc2n1C do in these assays?
MT1-MMP act inh: inactive; MPTP block: inactive; SKN-1 inh: inactive; ATG4B inh: inactive

What do the screens show for `NC(=O)c1ccc(N2CCN(S(=O)(=O)c3ccccc3)CC2)c([N+](=O)[O-])c1`?
MT1-MMP act inh: inactive; MPTP block: 73; SKN-1 inh: inactive; ATG4B inh: inactive; MPTP counter: 21

Results for O=C(NNc1ccccc1Br)C(=O)n1ccc2ccccc21 ?
MT1-MMP act inh: inactive; MPTP block: 57; SKN-1 inh: inactive; ATG4B inh: inactive; MPTP counter: 57

What do the screens show for `O=C(NCc1ccccc1F)C1CCCN(C(=O)Nc2ccc(F)cc2)C1` (stereo unspecified)?
MT1-MMP act inh: inactive; MPTP block: inactive; SKN-1 inh: inactive; ATG4B inh: inactive

Results for CCCCN(CCCC)S(=O)(=O)c1ccc(NC(=O)c2cccs2)cc1 ?
MT1-MMP act inh: inactive; MPTP block: 85.9; SKN-1 inh: inactive; ATG4B inh: inactive; MPTP counter: 72.5

What do the screens show for `CCCCC(=O)Nc1c2c(nn1-c1ccc(C)cc1)CS(=O)(=O)C2`?
MT1-MMP act inh: inactive; MPTP block: inactive; SKN-1 inh: inactive; ATG4B inh: inactive

Results for COc1ccc(C=C(C#N)c2ccc(OC)cc2)cc1 ?
MT1-MMP act inh: inactive; MPTP block: inactive; SKN-1 inh: inactive; ATG4B inh: inactive

Results for C(=C\c1ccccc1)/CN1CCN(c2ncnc3c2oc2ccccc23)CC1 ?
MT1-MMP act inh: inactive; MPTP block: 95; SKN-1 inh: inactive; ATG4B inh: inactive; MPTP counter: 94

What do the screens show for `Cc1c2ccccc2cc[n+]1CCCS(=O)(=O)[O-]`?
MT1-MMP act inh: inactive; MPTP block: inactive; SKN-1 inh: inactive; ATG4B inh: inactive

What do the screens show for `N#Cc1c(NC(=O)c2ccccc2)sc2c1CCCCC2`?
MT1-MMP act inh: inactive; MPTP block: inactive; SKN-1 inh: inactive; ATG4B inh: inactive
